Published values gathered from unrelated publications.
Protocols differ between the studies behind these lines.
Target: Tyrosine-protein kinase CSK (CSK, Homo sapiens, UniProt P41240)

`CS(=O)(=O)CCNCc1ccc(-c2ccc3ncnc(Nc4ccc(OCc5cccc(F)c5)c(Cl)c4)c3c2)o1` gave a remaining activity of 106% (enzyme activity; inhibitor; 0.5 µM).
`COc1ccc2cc(OCC3(C(=O)O)CN(C(=O)c4ccc(F)cc4)C3)ccc2c1` gave a remaining binding of 100% (cell-free assay; competition with immobilised ligand; 1 µM).
`C#Cc1cccc(Nc2ncnc3cc(OCCOC)c(OCCOC)cc23)c1` has a remaining signal of 100% (cell-free assay; inhibitor; 0.5 µM).
`FC(F)c1nc2ccccc2n1-c1nc(N2CCOCC2)nc(N2CCOCC2)n1` gave a remaining activity of 84% (enzyme activity; inhibitor; 10 µM).
`CC(C)(C)c1nc(-c2cccc(NS(=O)(=O)c3c(F)cccc3F)c2F)c(-c2ccnc(N)n2)s1` has a remaining activity of 34% (enzyme activity; inhibitor; radiometric; 1 µM).
With `FC(F)(F)Oc1cccc(-c2cnc3ccc(-c4ccncc4)nn23)c1` the activity vs control was 97% (enzyme activity; inhibitor; radiometric; 1 µM).
The remaining binding of `C[C@@H]1CN(c2cc(-c3nn(C)c4ccc(OC5(C)CC5)cc34)ncn2)C[C@H](C)O1` is reported as 100% (cell-free assay; competition with immobilised ligand; 1 µM).
`CCN1CCN(Cc2ccc(NC(=O)c3ccc(C)c(Oc4ccnc5[nH]ccc45)c3)cc2C(F)(F)F)CC1` gave an inhibition of -14.9% (target engagement in cells; inhibitor; chemoproteomics; A-375; 0.5 µM).
With `CCN(CC)CCNC(=O)c1c(C)[nH]c(/C=C2\C(=O)Nc3ccc(F)cc32)c1C` the inhibition was 10% (enzyme activity; inhibitor; 10 µM).
The remaining activity of `Cc1sc(C(=O)NC2COC2)cc1-n1cc(NC(=O)Nc2c(F)cccc2Cl)cn1` is reported as 98% (enzyme activity; inhibitor; 10 µM).
For `CNC(=O)Nc1ccc2c(c1)[C@@]1(CC2)OC(=O)N(CC(=O)N(Cc2ccc(F)cc2)[C@@H](C)C(F)(F)F)C1=O`, the remaining binding was 100% (cell-free assay; competition with immobilised ligand; 1 µM).
With `Cc1ccc(Nc2nccc(N(C)c3ccc4c(C)n(C)nc4c3)n2)cc1S(N)(=O)=O` the inhibition was 24% (enzyme activity; inhibitor; 10 µM).
With `CS(=O)(=O)Nc1cccc(-c2csc(NC(=O)CSc3nc4nccnc4c(=O)n3CCc3ccccc3)n2)c1` the inhibition was 4% (enzyme activity; inhibitor; 10 µM).
`Nc1nc(Nc2ccccc2)sc1C(=O)c1c(F)cccc1F` gave a remaining activity of 90% (enzyme activity; inhibitor; 10 µM).
With `Cc1ccc(C(=O)Nc2ccc(CN3CCN(C)CC3)c(C(F)(F)F)c2)cc1C#Cc1cnc2cccnn12` the remaining activity was 15% (enzyme activity; inhibitor; 23.5 nM).
With `N#CCCc1ccc2c(c1)-c1[nH]c3ccc([N+](=O)[O-])cc3c1CC(=O)N2` the remaining signal was 96.3% (cell-free assay; 0.5 µM).
For `Cn1c(=O)n(-c2ccc(C(C)(C)C#N)cc2)c2c3cc(-c4cnc5ccccc5c4)ccc3ncc21`, the remaining activity was 100% (enzyme activity; inhibitor; 10 µM).
For `CC(C)(O)[C@H]1CC[C@H](Nc2ccc3ncc(-c4cccc(C(F)(F)F)c4)n3n2)CC1`, the remaining activity was 95.3% (enzyme activity; inhibitor; 1 µM).
`CCCOc1ccc([C@@H]2[C@@H](C(=O)O)[C@H](c3ccc4c(c3)OCO4)CN2CC(=O)Nc2c(CC)cccc2CC)cc1` has a remaining binding of 91% (cell-free assay; competition with immobilised ligand; 1 µM).
`Cc1cnc(NC2CCOCC2)nc1-n1cnc(C(=O)NC(CN)c2cc(F)cc(Cl)c2)c1` (stereo not drawn) gave a remaining activity of 110% (enzyme activity; inhibitor; radiometric; 1 µM).
`C[C@H](c1cccc(C#N)c1)n1cc(Cl)cc(C(N)=O)c1=N` has a remaining binding of 100% (cell-free assay; competition with immobilised ligand; 1 µM).
For `Cc1nc(Nc2ncc(C(=O)Nc3c(C)cccc3Cl)s2)cc(N2CCN(CCO)CC2)n1`, the activity vs control was 7.11% (enzyme activity; inhibitor; 0.5 µM).
The activity vs control of `COc1cc(/C=C/C(=O)CC(=O)/C=C/c2ccc(O)c(OC)c2)ccc1O` is reported as 78% (enzyme activity; inhibitor; 1 µM).
`Cc1c[nH]c2nccc(Oc3c(F)cc(Nc4cc(Cl)nc(N)n4)cc3F)c12` gave a remaining binding of 87% (cell-free assay; competition with immobilised ligand; 0.1 µM).
`COc1cc(Nc2cnc(C#N)c(O[C@H](C)CN(C)C)n2)ncc1-c1cnn(C)c1` has a remaining activity of 83% (enzyme activity; inhibitor; radiometric; 1 µM).
The inhibition of `CNC(=O)c1cc(Oc2ccc(NC(=O)Nc3ccc(Cl)c(C(F)(F)F)c3)cc2)ccn1` is reported as 22% (enzyme activity; inhibitor; 10 µM).
With `COc1cc2nccc(Oc3ccc(NC(=O)c4c5n(n(-c6ccc(F)cc6)c4=O)CCCC5)cc3)c2cc1OC` the inhibition was 2% (enzyme activity; inhibitor; 0.1 µM).
`Cc1nc(Cc2cccc(C(F)(F)F)c2)sc1-c1ccc(C(N)=O)nc1` gave a remaining binding of 88% (cell-free assay; competition with immobilised ligand; 1 µM).
`COc1cc2ncnc(Nc3ccc(Oc4ccccc4)cc3C)c2cc1OC` gave an inhibition of 91% (enzyme activity; inhibitor; 1 µM).
For `CN(c1ncccc1CNc1nc(Nc2ccc3c(c2)CC(=O)N3)ncc1C(F)(F)F)S(C)(=O)=O`, the inhibition was 29.1% (enzyme activity; inhibitor; 1 µM).
The remaining activity of `Nc1ncnc2occ(-c3ccc(NC(=O)Nc4cc(C(F)(F)F)ccc4F)cc3)c12` is reported as 2% (enzyme activity; inhibitor; 20 µM).
For `Cn1nc(C(=O)NCc2ccc(C(=O)O)cc2)cc1-c1ccc2[nH]ccc2c1`, the remaining binding was 94% (cell-free assay; competition with immobilised ligand; 0.1 µM).
`Cc1ccc(NC(=O)c2ccc(C)c(C(F)(F)F)c2)cc1C#Cc1nn(C2CCC(O)CC2)c2ncnc(N)c12` (stereo not drawn) gave a remaining signal of -1% (cell-free assay; inhibitor; 10 µM).
